ChEMBL document CHEMBL1128354, “Fluorenylalkanoic and benzoic acids as novel inhibitors of cell adhesion processes in leukocytes” (J Med Chem, 1995)

Legend:
Homo sapiens [1] = organism: Homo sapiens; experiment: In vitro ability to inhibit the adhesion of neutrophil activated by tumor necrosis factor (alpha-TNF) to serum-coated plastic wells.; type: functional, organism-based
How it was run: (§1)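 Human blood PMN, isolated and RBC-lysed, at 4×10^6/mL were preincubated with compound (from 100× DMSO stocks) for 10 min at 37 °C in wells coated with 10% pooled human serum. TNF-α was then added to 0.6 nM and adherence run for 20 min. Adherent cells quantitated by BCA protein assay. Seven dilutions in duplicate gave IC50, averaged over at least three experiments ± SEM.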

[2] = (§2) LD50 value for polymorphonuclear granulocytes was determined; type: ADME; details: human, read-out: LD50 (the source's name)
How it was run: (§3)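 Viability read-out for LD50: human PMN (isolated from heparinised blood of unmedicated volunteers) or endothelial cell suspension in phenol red-free medium, with compound, incubated in serum-coated wells for 30 min at 37 °C. Calcein AM (added as 2 μM solution in HBSS++) for a further 30 min. Fluorescence read at ex/em 485/535 nm from live-cell esterase cleavage.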

Homo sapiens [3] = organism: Homo sapiens; experiment: In vitro ability to inhibit the adhesion of neutrophil activated by platelet activating factor (PAF) to serum-coated plastic wells was determined; type: functional
How it was run: as §1, with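 “PAF” for “TNF-α”, “1 μM” for “0.6 nM”, “10” for “20”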

[4] = LD50 value for endothelial cells was determined; type: ADME, cell-based, Endothelial cell; details: human, read-out: LD50 (the source's name); how it was run: as §3
[5] = In vitro ability to inhibit adherence of activated polymorphonuclear granulocytes to endothelial cells using IFN gamma-(HUVEC) assay was determined; details: Homo sapiens
[6] = as §2; type: functional; details: Homo sapiens; read-out: LD50 (the source's name); how it was run: as §3

CC(C)C[C@H](NC(=O)OCC1c2ccccc2-c2ccccc21)C(=O)O
IC50 (Homo sapiens [1]): 78 µM

O=C(Nc1ccccc1C(=O)O)OC1c2ccccc2-c2ccccc21
IC50 (Homo sapiens [1]): 19 µM

O=C(O)c1ccc(OCCCCC2c3cc(Cl)ccc3-c3ccc(Cl)cc32)cc1
IC50 (Homo sapiens [1]): 8.1 µM

O=C(O)c1ccc(CC2c3cc(Cl)ccc3-c3ccc(Cl)cc32)cc1
IC50 (Homo sapiens [1]): 29.1 µM

O=C(O)CCCC1c2ccccc2-c2ccccc21
IC50 (Homo sapiens [1]): 97 µM

O=C(O)C1c2ccccc2-c2ccccc21
IC50 (Homo sapiens [1]): > 200 µM

O=C(O)c1cccc(OCCCC2c3ccccc3-c3ccccc32)c1
IC50 (Homo sapiens [1]): 13.8 µM

O=C(O)c1cccc(OCCCCCC2c3ccccc3-c3ccccc32)c1
IC50 (Homo sapiens [1]): 5.23 µM

O=C(O)c1ccc(CC2c3ccccc3-c3ccccc32)cc1
CC50 [2]: 306 µM
IC50 (Homo sapiens [3]): 17.8 µM
CC50 [4]: > 1000 µM
IC50 [5]: 91.2 µM
IC50 (Homo sapiens [1]): 27.6 µM

CC(C)(C)c1ccc2c(c1)C(Cc1ccc(C(=O)O)cc1)c1cc(C(C)(C)C)ccc1-2
IC50 (Homo sapiens [1]): > 200 µM

O=C(N[C@@H](Cc1ccccc1)C(=O)O)OCC1c2ccccc2-c2ccccc21
IC50 (Homo sapiens [1]): 58 µM

O=C(O)c1ccccc1OCCC1c2ccccc2-c2ccccc21
IC50 (Homo sapiens [1]): 73.3 µM

O=C(O)CCCCC1c2ccccc2-c2ccccc21
IC50 (Homo sapiens [1]): 87 µM

Cc1ccc2c(c1)C(COC(=O)N[C@@H](CC(C)C)C(=O)O)c1cc(C)ccc1-2
CC50 [2]: 343 µM
IC50 (Homo sapiens [3]): 31.7 µM
CC50 [4]: 354 µM
IC50 [5]: 117 µM
IC50 (Homo sapiens [1]): 41.7 µM

O=C(O)c1ccccc1OCCCCCC1c2ccccc2-c2ccccc21
IC50 (Homo sapiens [1]): 15.8 µM

O=C(O)c1ccc(OCCCCC2c3ccccc3-c3ccccc32)cc1
CC50 [2]: 113 µM
IC50 (Homo sapiens [3]): 5.2 µM
CC50 [4]: > 1000 µM
IC50 [5]: 19.8 µM
IC50 (Homo sapiens [1]): 7.53 µM

O=C(O)CCCCCCCCCC1c2ccccc2-c2ccccc21
IC50 (Homo sapiens [1]): 11.6 µM

O=C(Nc1ccc(C(=O)O)cc1)OCCC1c2ccccc2-c2ccccc21
IC50 (Homo sapiens [1]): 30 µM

O=C(O)c1cccc(OCCC2c3ccccc3-c3ccccc32)c1
IC50 (Homo sapiens [1]): 31 µM

O=C(O)c1ccc(OCCCCCC2c3ccccc3-c3ccccc32)cc1
CC50 [2]: 295 µM
IC50 (Homo sapiens [3]): 11.7 µM
CC50 [4]: > 1000 µM
IC50 [5]: 48.2 µM
IC50 (Homo sapiens [1]): 7.13 µM

O=C(O)c1cccc(OCCCCC2c3ccccc3-c3ccccc32)c1
IC50 (Homo sapiens [1]): 6.6 µM

O=C(O)c1ccc(OCCCC2c3ccccc3-c3ccccc32)cc1
CC50 [2]: 281 µM
IC50 (Homo sapiens [3]): 36.4 µM
CC50 [4]: > 1000 µM
IC50 [5]: 23.2 µM
IC50 (Homo sapiens [1]): 15.6 µM

O=C(O)CCCCCC1c2ccccc2-c2ccccc21
IC50 (Homo sapiens [1]): 55.2 µM

O=C(O)CCC1c2ccccc2-c2ccccc21
IC50 (Homo sapiens [1]): > 200 µM

O=C(O)CC1c2ccccc2-c2ccccc21
IC50 (Homo sapiens [1]): > 200 µM

O=C(O)CCCCCCCC1c2ccccc2-c2ccccc21
IC50 (Homo sapiens [1]): 32.2 µM

O=C(Nc1ccc(C(=O)O)cc1)OCCC1c2cc(Cl)ccc2-c2ccc(Cl)cc21
CC50 [6]: 62.5 µM
IC50 (Homo sapiens [3]): 17.8 µM
CC50 [4]: 82.3 µM
IC50 [5]: 26.1 µM
IC50 (Homo sapiens [1]): 9.8 µM

CC(C)(C)c1ccc2c(c1)C(CCCCOc1ccc(C(=O)O)cc1)c1cc(C(C)(C)C)ccc1-2
IC50 (Homo sapiens [1]): 8 µM

O=C(Nc1ccc(C(=O)O)cc1)OCC1c2ccccc2-c2ccccc21
IC50 (Homo sapiens [1]): > 500 µM

O=C(O)c1ccccc1OCCCC1c2ccccc2-c2ccccc21
IC50 (Homo sapiens [1]): 55.4 µM

O=C(O)c1ccc(C2c3ccccc3-c3ccccc32)cc1
IC50 (Homo sapiens [1]): 81.6 µM

O=C(O)C(CCCCC1c2ccccc2-c2ccccc21)Cc1ccccc1 (stereo unspecified)
CC50 [2]: 79 µM
CC50 [4]: 72 µM
IC50 [5]: 10.2 µM
IC50 (Homo sapiens [1]): 6 µM

O=C(Nc1ccc(C(=O)O)cc1)OC1c2ccccc2-c2ccccc21
IC50 (Homo sapiens [1]): 30 µM

O=C(O)c1ccc(OCCC2c3ccccc3-c3ccccc32)cc1
IC50 (Homo sapiens [1]): 14 µM
